According to ChEMBL document CHEMBL1136979, “Discovery of 4-anilino-N-methylthieno[3,2-d]pyrimidines and 4-anilino-N-methylthieno[2,3-d]pyrimidines as potent apoptosis inducers” (Bioorg Med Chem Lett, 2009):

Legend:
[1] = Inhibition of tubulin polymerization by high-throughput assay
[2] = system: NCI-H1299; assay: Induction of apoptosis in human H1299 cells assessed as caspase activation after 48 hrs by HTS assay; format: functional, cell-based; settings: NCI-H1299, 48 h
How it was run: (§1)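 Cell-based caspase activation HTS assay that reads cleavage of a fluorescent caspase-3 substrate in human breast cancer T47D or non-small cell lung cancer H1299 cells. Cells were exposed to compound for 48 h. EC50 is the mean ± SEM of three or more experiments.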

[3] = system: T47D; assay: Induction of apoptosis in human T47D cells assessed as caspase activation after 48 hrs by HTS assay; format: functional, cell-based; how it was run: as §1
[4] = system: MX1; assay: Antitumor activity against human MX1 cells xenografted in Crl:Nu/Nu-nuBR mouse assessed as tumor growth inhibition at 75 mg/kg, iv administered as single dose; format: functional; settings: read-out: TGI
How it was run: (§2)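 Nude (Crl:Nu/Nu-nuBR) mice bore established MX-1 xenografts of about 100 mm³. Compound was given iv as single doses of 35, 50 or 75 mg/kg on day 1, or at 7 mg/kg daily on days 1–5, against a vehicle group. Tumor growth inhibition was assessed against vehicle, with significance by Student's t-test.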

[5] = system: Mus musculus; assay: Toxicity in Crl:Nu/Nu-nuBR mouse assessed as maximum body weight decrease at 75 mg/kg, iv administered as single dose; format: organism-based; parameters: dose 75 mg/kg, route intravenous; scale not given: the % may be the effect or the level left; settings: in vivo
[6] = system: MX1; assay: Antitumor activity against human MX1 cells xenografted in iv dosed Crl:Nu/Nu-nuBR mouse assessed as tumor growth inhibition administered as single dose; format: functional, organism-based; how it was run: as §2

| Structure (SMILES) | IC50 [1] | EC50 [2] | EC50 [3] | inhibition in vivo at 75 mg/kg [4] | Activity [5] | Activity [6] |
| --- | --- | --- | --- | --- | --- | --- |
| c1ccc(-c2cc3ncnc(Nc4ccc5c(c4)OCO5)c3s2)cc1 |  | > 10000 nM | > 10000 nM |  |  |  |
| COc1ccc(OC)c(N(C)c2ncnc3ccsc23)c1 |  | 5000 nM | 2600 nM |  |  |  |
| COc1ccc(N(C)c2nccc3ccsc23)cc1 |  | > 10000 nM | > 10000 nM |  |  |  |
| COc1ccc(N(C)c2ncnc3ccsc23)cc1OC |  | 2800 nM | 1700 nM |  |  |  |
| COc1cc(OC)cc(N(C)c2ncnc3ccsc23)c1 |  | > 10000 nM | > 10000 nM |  |  |  |
| COc1cccc(N(C)c2ncnc3ccsc23)c1 |  | > 10000 nM | > 10000 nM |  |  |  |
| COc1ccc(N(C)c2ncnc3cc(I)sc23)cc1 |  | > 10000 nM | > 10000 nM |  |  |  |
| c1nc(NCc2ccc3c(c2)OCO3)c2sccc2n1 |  | > 10000 nM | > 10000 nM |  |  |  |
| COc1ccccc1N(C)c1ncnc2ccsc12 |  | > 10000 nM | > 10000 nM |  |  |  |
| COc1ccc(N(C)c2nc(-c3ccccc3)nc3ccsc23)cc1 |  | 630 nM | 340 nM |  |  |  |
| COc1ccc(Nc2ncnc3ccsc23)cc1 |  | > 10000 nM | > 10000 nM |  |  |  |
| COc1ccc(N(C)c2ncnc3cc(-c4cccnc4)sc23)cc1 |  | > 10000 nM | > 10000 nM |  |  |  |
| COc1cc2c(c(OC)c1OC)-c1ccc(OC)c(=O)cc1[C@@H](NC(C)=O)CC2 [COLCHICINE] | 500 nM | 50 nM | 9 nM |  |  |  |
| COc1ccc(Nc2ncnc3scc(C)c23)cc1 |  | > 10000 nM | > 10000 nM |  |  |  |
| c1ccc(-c2cc3ncnc(NCc4ccc5c(c4)OCO5)c3s2)cc1 |  | 700 nM | 1000 nM |  |  |  |
| COc1ccc(Nc2nc(C)nc3scc(C)c23)cc1 |  | > 10000 nM | > 10000 nM |  |  |  |

Continued, in another order:

| IC50 [1] | EC50 [2] | EC50 [3] | Structure (SMILES) | inhibition in vivo at 75 mg/kg [4] | Activity [5] | Activity [6] |
| --- | --- | --- | --- | --- | --- | --- |
| < 1000 nM | 91 nM | 21 nM | COc1ccc(N(C)c2nc(C)nc3sc(C)c(C)c23)cc1 |  |  |  |
|  | 310 nM | 240 nM | COc1ccc(N(C)c2nc(C)nc3c(C)csc23)cc1 |  |  |  |
| < 1000 nM | 240 nM | 52 nM | COc1ccc(N(C)c2ncnc3ccsc23)cc1 |  |  |  |
|  | 340 nM | 190 nM | COC(=O)c1ccc(N(C)c2ncnc3ccsc23)cc1 |  |  |  |
| < 1000 nM | 44 nM | 22 nM | COc1ccc(N(C)c2ncnc3sccc23)cc1 |  |  |  |
|  | 6 nM | 2 nM | COc1ccc(N(C)c2nc(C)nc3ccccc23)cc1 [VERUBULIN] |  |  |  |
| < 1000 nM | 32 nM | 14 nM | COc1ccc(N(C)c2nc(C)nc3ccsc23)cc1 |  |  |  |
|  | 560 nM | 560 nM | COc1ccc(N(C)c2ncnc3c(C)csc23)cc1 |  |  |  |
| < 1000 nM | 16 nM | 8 nM | COc1ccc(N(C)c2nc(C)nc3sccc23)cc1 | 90% | < 10% | Dose-dependent effect |
| < 1000 nM | 25 nM | 15 nM | COc1ccc(N(C)c2ncnc3scc(C)c23)cc1 |  |  |  |
| < 1000 nM | 15 nM | 4 nM | COc1ccc(N(C)c2nc(C)nc3scc(C)c23)cc1 |  |  |  |
| < 1000 nM | 53 nM | 24 nM | COc1ccc(N(C)c2ncnc3sc(C)c(C)c23)cc1 |  |  |  |
